High-throughput results deposited in PubChem by Broad Institute.
IDH1 mut inh – IDH1 R132H (human) inhibition. IDH1 R132H reductase, diaphorase/resazurin fluorescence, 60 min. 70,000 tested, 0.18% active. O75874. inhibition, % at 10 µM; in the data active = inhibition above about 34%; inconclusive = no clear call, values can overlap the other calls; inactive = below about 11%
Target sequence (O75874 whole entry R132H): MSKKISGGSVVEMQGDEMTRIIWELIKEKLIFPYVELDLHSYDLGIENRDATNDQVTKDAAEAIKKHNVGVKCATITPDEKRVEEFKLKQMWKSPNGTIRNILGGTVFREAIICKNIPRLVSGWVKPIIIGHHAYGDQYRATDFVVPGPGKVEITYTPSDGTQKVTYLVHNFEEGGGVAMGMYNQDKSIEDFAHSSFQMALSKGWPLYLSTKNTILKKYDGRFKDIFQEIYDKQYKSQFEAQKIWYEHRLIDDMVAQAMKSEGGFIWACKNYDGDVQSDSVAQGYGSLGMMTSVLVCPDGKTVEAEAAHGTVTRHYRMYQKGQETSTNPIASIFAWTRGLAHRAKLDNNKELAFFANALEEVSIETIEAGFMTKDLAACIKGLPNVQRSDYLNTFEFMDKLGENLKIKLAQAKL
KDM4C inh – blocks human GASC-1 (KDM4C) demethylase activity | GST-KDM4C 2-372, H3K9me3 peptide, LANCE TR-FRET | inhibition, % at 12.5 µM | 96,000 tested, 0.15% active | AID 720574;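 active = mean replicate inhibition above about 25%, with at least 55% of replicates also reaching it, limit read from the data, passing the limit was not always enough; inconclusive = only one of those two conditions met; inactive = neither condition met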
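System – N-terminal GST-fused human GASC-1 (KDM4C) fragment, residues 2-372 · Input – enzyme final amount 10 nM · Technique – LANCE TR-FRET, Eu antibody, ULight-streptavidin, EDTA, ex 340 nm, em 618/671 nm · Medium – HEPES buffer, pH 7.5, plus ascorbate · Incubation – enzyme reaction 30 min, then detection 60 min, both room temperature · Reagent – H3K9me3 peptide with Fe(II)/2OG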
T cruzi growth-1 – inhibitors of T. cruzi proliferation | T. cruzi beta-gal in NIH3T3, GalScreen luminescence, 90 h | inhibition, % at 8.34 µM | 77,000 tested, 5.9% active;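 active = mean inhibition above about 93%, with at least 55% of replicates each passing it, limit read from the data, passing the limit was not always enough; inconclusive = only one of those two conditions holds; inactive = neither condition holds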
Pf Dd2 inh – inhibitors of Plasmodium falciparum Dd2 growth | P. falciparum Dd2 growth, SYBR Green, 72 h; stronger effect = lower value | activity change, % at 10 µM | 94,000 tested, 2.3% active | AID 1159554; in the data active = activity change below about -80%; inconclusive = no clear call, values can overlap the other calls
T cruzi growth-2 – blocks T. cruzi growth in NIH3T3 host cells; T. cruzi beta-gal in NIH3T3, GalScreen luminescence, 90 h; AID 651739; 5,600 tested, 72% active; inhibition, % at 8.35 µM; shares compounds with T cruzi growth-1;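 active = mean replicate inhibition above about 95% and at least 55% of replicates individually reaching it, limit read from the data; inconclusive = only one of the two criteria is met; inactive = neither criterion is met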
T cruzi growth-3 – inhibitors of T. cruzi proliferation; shares compounds with T cruzi growth-1; T. cruzi beta-gal in NIH3T3, GalScreen luminescence, 90 h; inhibition, % at 2.09 µM; 5,600 tested, 21% active; AID 651740;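 active = mean inhibition above about 95%, with at least 55% of replicates also reaching it, limit read from the data; inconclusive = meets just one of the two conditions; inactive = meets neither condition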
NIH3T3 tox – kills mouse NIH/3T3 fibroblasts | NIH/3T3 viability, CellTiter-Glo ATP luminescence, 90 h | 5,600 tested, 14% active | shares compounds with T cruzi growth-1 | cytotoxicity (signal decrease), % at 8.35 µM;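 active = mean signal decrease across replicates above about 35% based on untreated-well scatter, with enough replicates individually passing, limit read from the data; inconclusive = no rule stated though some were filed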
3T3 cytotox 2 – NIH/3T3 (mouse) viability loss; shares compounds with T cruzi growth-1; NIH/3T3 viability, CellTiter-Glo ATP luminescence, 90 h; inhibition, % at 24.9 µM; 5,600 tested, 56% active;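 active = mean loss of cell viability signal at or above a set limit, and enough replicates individually reaching it; inconclusive = meets only the mean limit or only the replicate share; inactive = meets neither condition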
A number is an active result; – = inactive; ? = inconclusive; · = no result shown. The list is not random: actives were taken first. Their share in the collection is about 5.8%.

SMILES	IDH1 mut inh	KDM4C inh	T cruzi growth-1	Pf Dd2 inh	T cruzi growth-2	T cruzi growth-3	NIH3T3 tox	3T3 cytotox 2
O=S(=O)(c1ccccc1F)N1CCCCN2[C@H](C1)[C@H](c1ccc(-c3ccncc3)cc1)[C@@H]2CO	·	–	96	–	112	–	–	–
C[C@H]1CCCCO[C@@H](CN(C)C(=O)Nc2ccc(F)cc2)[C@@H](C)CN([C@@H](C)CO)C(=O)c2cc(NS(=O)(=O)c3cccs3)ccc2O1	–	–	–	–	·	·	·	·
COc1ccccc1CC(=O)Nc1ccc(-c2nnc(-c3ccccc3)o2)cc1	–	·	·	·	·	·	·	·
c1ccc(-c2cnc(SCc3nc4ccccc4[nH]3)[nH]2)cc1	–	·	·	·	·	·	·	·
C[C@H](CO)N1C[C@H](C)[C@H](CN(C)Cc2ccc3c(c2)OCO3)OCCCC[C@H](C)Oc2ccc(NC(=O)Nc3ccccc3)cc2C1=O	–	–	103	–	106	–	–	104
COc1ccccc1-c1ccc2c(c1)[C@H]1[C@H](CCN1C(=O)C1CCCC1)[C@H](CO)N2	·	·	·	–	·	·	·	·
CN(C)C(=O)c1cccc(-c2ccc3c(c2)[C@@H]2[C@@H](CCN2C(=O)c2cnccn2)[C@H](CO)N3)c1	·	–	105	–	97	–	–	–
OC[C@H]1[C@@H](c2ccc(C#CC3(O)CCCC3)cc2)[C@@H]2CN(Cc3cncnc3)CCCCN12	·	–	–	–	·	·	·	·
C[C@@H]1CCCCO[C@H](CN(C)C(=O)Nc2ccc(F)cc2)[C@H](C)CN([C@@H](C)CO)C(=O)c2cc(NC(=O)Cc3ccccc3)ccc2O1	–	–	103	-82	104	–	–	–
COCCNC(=O)C[C@H]1CC[C@@H]2[C@H](COc3ccc(NC(C)=O)cc3C(=O)N2C)O1	·	–	101	–	–	–	–	–
COC(=O)CN(c1ccc(C)cc1)S(=O)(=O)c1ccccc1	–	·	·	·	·	·	·	·
COc1ccccc1-c1ccc2c(c1)O[C@H](CN(C)S(=O)(=O)c1ccc(C)cc1)[C@@H](C)CN([C@@H](C)CO)S2(=O)=O	–	–	126	–	104	–	39	36
C[C@H]1CN([C@@H](C)CO)S(=O)(=O)c2ccc(C#CCN(C)C)cc2O[C@@H]1CN(C)Cc1ccccc1F	–	–	110	–	107	–	–	105
C[C@H]1CN([C@@H](C)CO)C(=O)c2cccc(NC(=O)Nc3ccc(C(F)(F)F)cc3)c2O[C@@H]1CN(C)Cc1ccc2c(c1)OCO2	·	·	–	–	·	·	·	·
COc1ccc(CN2CCN(Cc3cccc(OC)c3OC)CC2)c(OC)c1	–	·	·	·	·	·	·	·
C[C@H]1CN([C@@H](C)CO)S(=O)(=O)c2ccc(-c3ccccc3)cc2O[C@H]1CN(C)CC1CC1	–	–	112	–	–	–	–	79
Cc1ccc(-c2ccc3c(c2)O[C@H](CN(C)Cc2ccncc2)[C@@H](C)CN([C@H](C)CO)S3(=O)=O)cc1	–	–	122.2	-89.5	99.1	102.7	75.5	104.6
O=C(Nc1cccc(F)c1)N1CCCCN2[C@H](CO)[C@H](c3ccc(C#Cc4ccccc4)cc3)[C@H]2C1	·	–	–	–	·	·	·	·
O=C(C[C@@H]1CC[C@@H]2[C@H](COC[C@@H](O)CN2C(=O)Nc2cccc(Cl)c2)O1)NCc1ccccc1F	·	–	123	–	97	–	–	38
N#C[C@H]1[C@@H](c2ccccc2)[C@@H](CO)N1C(=O)Cc1ccccc1	–	–	101.8	–	–	–	–	–
COc1cccc(C#Cc2ccc([C@H]3[C@@H](C#N)N[C@@H]3CO)cc2)c1	·	–	98.4	–	99.7	100.8	–	54.3
C[C@H](CO)N1C[C@H](C)[C@@H](CN(C)CC2CCCCC2)Oc2c(NS(=O)(=O)c3cn(C)cn3)cccc2C1=O	·	–	103	–	–	–	–	–
N#C[C@@H]1N[C@H](CO)[C@@H]1c1ccc(C#CC2CCCC2)cc1	·	–	–	–	·	·	·	·
COc1ccccc1-c1ccc2c(c1)O[C@@H](CN(C)C)[C@@H](C)CN([C@@H](C)CO)S2(=O)=O	–	–	–	–	·	·	·	·
C[C@@H]1CN([C@@H](C)CO)S(=O)(=O)c2ccc(-c3ccccc3)cc2O[C@@H]1CN(C)Cc1cccc(F)c1	·	–	123	–	–	112	–	107
SMILES	IDH1 mut inh	KDM4C inh	T cruzi growth-1	Pf Dd2 inh	T cruzi growth-2	T cruzi growth-3	NIH3T3 tox	3T3 cytotox 2
N#C[C@@H]1[C@H](c2ccc(C#Cc3ccc(F)cc3)cc2)[C@@H](CO)N1C(=O)C1CC1	·	–	103	–	105	108	–	98
O=C(Nc1ccccc1)N1CCCCN2[C@@H](CO)[C@H](c3ccc(C4=CCCCC4)cc3)[C@@H]2C1	·	–	?	–	–	–	116	105
COCC#Cc1ccc([C@@H]2[C@@H](CO)N3CCCCN(C(=O)CN(C)C)C[C@@H]23)cc1	·	–	99	–	–	–	–	–
Cc1ccccc1-c1ccc([C@H]2[C@H]3CN(S(=O)(=O)c4cn(C)cn4)CCCCN3[C@H]2CO)cc1	·	–	114	–	–	–	–	?
CCn1c(SCC(=O)Nc2cccc(C(F)(F)F)c2)nnc1-c1ccco1	–	·	·	·	·	·	·	·
CCCC#Cc1ccc2c(c1)O[C@H](CN(C)C(=O)CC1CC1)[C@@H](C)CN([C@H](C)CO)S2(=O)=O	–	–	101.4	–	107.7	–	–	–
Cc1ccc(S(=O)(=O)N(C)C[C@@H]2OCCCC[C@@H](C)Oc3ccc(NC(=O)C4CCCCC4)cc3C(=O)N([C@@H](C)CO)C[C@@H]2C)cc1	–	–	–	–	·	·	·	·
C[C@@H]1CCCCO[C@H](CN(C)Cc2ccc(Cl)c(Cl)c2)[C@H](C)CN([C@@H](C)CO)C(=O)c2cc(NC(=O)Nc3ccc4c(c3)OCO4)ccc2O1	–	–	101	-86	96	117	–	–
CC(C)=CC(=O)CC(O)(c1ccccc1)c1ccccc1	–	·	·	·	·	·	·	·
CC(C)CC#Cc1ccc2c(c1)O[C@H](CN(C)C(=O)c1ccccc1F)[C@H](C)CN([C@@H](C)CO)S2(=O)=O	–	–	?	–	·	·	·	·
